In PubChem BioAssay AID652163 (Broad Institute, 2013):
“And” between values parts separate entries of the source, which are not always exact repeats. Equal values may be shown once. Hit rate of the full screen: of about 360,000 compounds, about 500 (0.14%) were called active.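 How the source made its calls: active means mean inhibition of at least 70% across replicates, with every replicate also reaching that level; inconclusive means mean inhibition reaches 70% but some replicates fall short; inactive means mean inhibition below 70%.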 Shown is part of a subset that was picked to be rich in actives. Some compounds were tested as several samples or in several runs, with calls that do not always agree.

What follows are molecules tested against Protein S100-A4 (Homo sapiens) (UniProt P26447) (assay: human S100A4 protein-peptide interaction blockers – biochemical, fluorescence polarization, TAMRA-MyoIIA peptide, primary screen (AID 652163)). Settings: at 10.7 µM, stronger effect = higher value.
Chain of Protein S100-A4 (Homo sapiens) (P26447 whole entry, looked up): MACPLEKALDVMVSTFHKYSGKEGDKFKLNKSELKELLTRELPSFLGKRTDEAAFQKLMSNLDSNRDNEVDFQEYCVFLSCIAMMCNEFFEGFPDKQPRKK
In short: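 assay system = human S100A4 monomer with TAMRA-labelled myosin IIA peptide | also added = labelled myosin peptide probe, 5 nM | incubation = 5 min between mix addition and reading | control set = DMSO and TFP controls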
In the case of `C[C@@H]1CN([C@@H](C)CO)C(=O)c2cccc(NC(=O)Nc3ccc(F)cc3)c2O[C@@H]1CN(C)Cc1ccc(C(=O)O)cc1`, the inhibition is reported as 16.9% (inactive). With `CO[C@H]1CN(C)C(=O)c2cc(NS(=O)(=O)c3ccccc3)ccc2OC[C@H](C)NC[C@@H]1C` the inhibition was -2.03% (inactive). `CO[C@@H]1CN(C)C(=O)c2cc(NC(=O)c3cc(C)on3)ccc2OC[C@@H](C)N(C(C)=O)C[C@@H]1C` was tested, and the inhibition was -1.83% (inactive). In the case of `CC(=O)N1Cc2cc(C(=O)NCc3cc(F)cc(F)c3)nc(-c3cccc(C4=CCCC4)c3)c2[C@@H]1CCO`, the inhibition is reported as -14.1% (inactive). `COc1ccccc1-c1cnc2c(c1)C(=O)N([C@@H](C)CO)C[C@H](C)[C@H](CN(C)CC1CCOCC1)O2` was tested, and the inhibition was -4.73% (inactive). With `C[C@@H]1CN([C@@H](C)CO)C(=O)c2cc(NC(=O)c3ccncc3)ccc2O[C@H]1CN(C)Cc1ccc(C(=O)O)cc1` the inhibition was 3.13% (inactive). `C[C@H]1CN([C@@H](C)CO)C(=O)c2cccc(NC(=O)c3cnccn3)c2O[C@H]1CN(C)S(=O)(=O)c1cn(C)cn1` was tested, and the inhibition was 2.47% (inactive). With `COc1cccc(CC2(CO)CCCN(CC3=Cc4cc(OC)ccc4OC3)C2)c1` (configuration not stated) the inhibition was -14.5% (inactive). `Cc1noc(C)c1NC(=O)Nc1ccc2c(c1)C(=O)N([C@H](C)CO)C[C@@H](C)[C@H](CN(C)S(=O)(=O)c1ccc(Cl)cc1)OCCCC[C@H](C)O2` was tested, and the inhibition was -9.02% (inactive). `O=C(Nc1nccs1)[C@@H]1[C@@H](CO)[C@@H]2Cn3c(ccc(-c4cccnc4)c3=O)[C@@H]2N1CC1CC1` was tested, and the inhibition was 5.29% (inactive). With `CC(C)NC(=O)N(C)C[C@@H]1Oc2cc(C#C[C@H](C)O)ccc2S(=O)(=O)N([C@@H](C)CO)C[C@H]1C` the inhibition was -1.62% (inactive). In the case of `CCCN(C)C[C@@H]1Oc2cc(C#Cc3ccc(F)cc3)ccc2S(=O)(=O)N([C@H](C)CO)C[C@H]1C`, the inhibition is reported as -10.2% (inactive). With `COC(=O)c1c(NC(=O)CSc2nncs2)sc2c1CCCCC2` the inhibition was -2.13% (inactive). With `CC(C)C#Cc1ccc2c(c1)O[C@@H](CN(C)C(=O)NC(C)C)[C@H](C)CN([C@H](C)CO)S2(=O)=O` the inhibition was 106% (active). `COc1ccc2c3c([nH]c2c1)[C@@H](CO)N(C(=O)c1cccc(F)c1)CC31CN(C(C)=O)C1` was tested, and the inhibition was -5.37% (inactive). For `C[C@@H]1CN([C@@H](C)CO)C(=O)Cc2cc(NS(C)(=O)=O)ccc2O[C@@H]1CN(C)Cc1ccc2c(c1)OCO2`, the inhibition was -41.9% (inactive). For `NCC[C@H]1CC[C@H](NC(=O)C2CC2)[C@@H](CO)O1`, the inhibition was 4.1% (inactive). With `COc1cccc(C(=O)Nc2ccc3c(c2)OC[C@H](C)NC[C@H](C)[C@H](OC)CN(C)C3=O)c1` the inhibition was -5.1% (inactive). For `C[C@H](CO)N1C[C@H](C)[C@@H](CN(C)CC2CC2)Oc2ccc(NC(=O)CCCN(C)C)cc2CC1=O`, the inhibition was -0.322% (inactive). For `CO[C@H]1CN(C)C(=O)c2cc(NC(=O)C3CC3)ccc2OC[C@H](C)N(Cc2ccccc2)C[C@H]1C`, the inhibition was 3.65% (inactive). With `O=C(C[C@H]1C=C[C@H](NC(=O)CN2CCOCC2)[C@@H](CO)O1)NCc1cccc(F)c1` the inhibition was 2.82% (inactive). `CCCN1[C@H](C(=O)N2CCCCC2)[C@@H](CO)[C@@H]2Cn3c(ccc(-c4ccccc4F)c3=O)[C@@H]21` was tested, and the inhibition was 89.8% (active). In the case of `Cc1noc(C)c1NC(=O)Nc1ccc2c(c1)C(=O)N([C@H](C)CO)C[C@H](C)[C@@H](CN(C)S(C)(=O)=O)OCCCC[C@H](C)O2`, the inhibition is reported as 7.29% (inactive). For `CCCNC(=O)N1C[C@H](O)COC[C@H]2O[C@@H](CC(=O)NCc3ccncn3)CC[C@@H]21`, the inhibition was 1.59% (inactive). `O=C([C@H]1N[C@H]2c3ccc(-c4ccccc4)c(=O)n3C[C@H]2[C@@H]1CO)N1CCOCC1` was tested, and the inhibition was -1.77% (inactive). `Cc1noc(C)c1S(=O)(=O)N(C)C[C@@H]1OCCCC[C@H](C)Oc2ccc(NC(=O)NC3CCCCC3)cc2C(=O)N([C@@H](C)CO)C[C@H]1C` was tested, and the inhibition was -8.81% (inactive). With `C[C@H]1CN([C@@H](C)CO)C(=O)c2cc(C#CC3CCCC3)cnc2O[C@H]1CN(C)C(=O)c1ccncc1` the inhibition was 11.5% (inactive). In the case of `COc1cccc(C#Cc2cnc3c(c2)C(=O)N([C@@H](C)CO)C[C@H](C)[C@H](CN(C)CC2CC2)O3)c1`, the inhibition is reported as -46.8% (inactive). `CCCC#Cc1ccc([C@@H]2[C@@H](CO)N3C(=O)CN(C(=O)Nc4ccc(F)cc4)C[C@@H]23)cc1` was tested, and the inhibition was 5.06% (inactive). With `C[C@H]1CCCCO[C@H](CN(C)S(C)(=O)=O)[C@@H](C)CN([C@@H](C)CO)C(=O)c2cc(NC(=O)C3CCCCC3)ccc2O1` the inhibition was 3.69% (inactive). For `C[C@H]1CN([C@@H](C)CO)C(=O)CCCn2cc(nn2)CO[C@H]1CN(C)S(=O)(=O)c1ccc2ccccc2c1`, the inhibition was 1.04% (inactive). In the case of `C[C@@H]1CN([C@H](C)CO)C(=O)CCCn2cc(nn2)CO[C@H]1CN(C)S(C)(=O)=O`, the inhibition is reported as -42.7% (inactive) and 116% (active) and -0.12% (inactive). With `CO[C@H]1CN(C)C(=O)c2cc(NC(=O)Nc3ccc4c(c3)OCO4)ccc2OC[C@@H](C)NC[C@@H]1C` the inhibition was 127% (active). For `CC=Cc1ccc2n(c1=O)C[C@H]1[C@H](CO)[C@@H](C(=O)NCCc3cn(C)cn3)[C@@H]2N1C(=O)CC` (mixture of isomers), the inhibition was -3.21% (inactive). In the case of `C[C@@H]1CCCCO[C@H](CN(C)Cc2ccccc2)[C@H](C)CN([C@H](C)CO)C(=O)c2cc(NS(=O)(=O)c3ccc(Cl)cc3)ccc2O1`, the inhibition is reported as -1.24% (inactive). In the case of `C[C@H]1CN([C@@H](C)CO)C(=O)Cc2cc(NS(=O)(=O)c3cn(C)cn3)ccc2O[C@@H]1CN(C)C(=O)Nc1ccc2c(c1)OCO2`, the inhibition is reported as 1.37% (inactive). `CNC(=O)C[C@H]1CC[C@@H]2[C@H](COc3ccc(NC(=O)Nc4ccc(F)c(F)c4)cc3C(=O)N2C)O1` was tested, and the inhibition was -1.52% (inactive). For `CC(C)NC(=O)N[C@@H]1CC[C@@H](CCNS(=O)(=O)Cc2ccccc2)O[C@@H]1CO`, the inhibition was -2.44% (inactive). In the case of `COCC#Cc1ccc2c(c1)O[C@H](CN(C)CC1CC1)[C@H](C)CN([C@H](C)CO)S2(=O)=O`, the inhibition is reported as 4.13% (inactive). In the case of `COC(=O)c1c(NC(=O)C2CC(C)=C(C)CC2C(=O)O)sc2c1CCCCC2` (configuration not stated), the inhibition is reported as -3.38% (inactive). In the case of `C[C@@H]1CCCCO[C@@H](CN(C)C(=O)C2CCCCC2)[C@@H](C)CN([C@H](C)CO)C(=O)c2cc(NC(=O)c3ccccc3)ccc2O1`, the inhibition is reported as 5.47% (inactive). In the case of `C/C=C/c1ccccc1[C@@H]1[C@@H](CO)N(S(=O)(=O)c2cccc(F)c2)[C@H]1C#N`, the inhibition is reported as 15.1% (inactive). In the case of `COc1ccccc1-c1cnc2c(c1)C(=O)N([C@H](C)CO)C[C@H](C)[C@@H](CN(C)CC1CCOCC1)O2`, the inhibition is reported as -8.2% (inactive). `COc1cccc(-c2ccc3n(c2=O)C[C@H]2[C@H](CO)[C@@H](C(=O)NC4CCCC4)[C@@H]3N2C)c1` was tested, and the inhibition was 6.59% (inactive). In the case of `CO[C@H]1CN(C)C(=O)c2ccc(NC(=O)c3nc4ccccc4s3)cc2OC[C@H](C)N(Cc2cccnc2)C[C@@H]1C`, the inhibition is reported as -1.61% (inactive). In the case of `COC(=O)C(CC#Cc1ccc2c(c1)[C@]1(C(=O)N2)[C@H](c2ccccc2OCCO)N2[C@H](c3ccccc3)[C@H](c3ccccc3)OC(=O)[C@H]2[C@@H]1C(N)=O)C(=O)OC`, the inhibition is reported as -5.68% (inactive). `C=CCN1C(=O)[C@]2(O[C@H](CCn3cc(CCO)nn3)[C@@H]([Si](C)(C)c3ccc(OC)cc3)[C@@H]2C)c2cc(N3CCOC3=O)ccc21` was tested, and the inhibition was 10.3% (inactive). In the case of `C[C@H]1CN([C@@H](C)CO)C(=O)CCCn2cc(nn2)CO[C@@H]1CN(C)S(=O)(=O)c1cccs1`, the inhibition is reported as 1.44% (inactive) and -0.084% (inactive). For `CO[C@H]1CN(C)C(=O)c2cc(NC(=O)Nc3ccccc3F)ccc2OC[C@@H](C)N(CCC(F)(F)F)C[C@@H]1C`, the inhibition was -11.4% (inactive). `Cn1cnc(S(=O)(=O)N2C[C@H](O)COC[C@@H]3O[C@H](CC(=O)NC4CCCC4)CC[C@H]32)c1` was tested, and the inhibition was 126% (active). In the case of `COc1ccc2c3c([nH]c2c1)[C@H](CO)N(C(=O)Nc1cccc(F)c1)CC31CCN(S(=O)(=O)c2ccccc2)CC1`, the inhibition is reported as -4.14% (inactive). With `C[C@@H]1CN([C@H](C)CO)C(=O)Cc2cc(NS(=O)(=O)c3ccc(Cl)cc3)ccc2O[C@@H]1CN(C)C` the inhibition was -3.76% (inactive). For `CCCC(=O)Nc1ccc2c(c1)C(=O)N(C)C[C@H](OC)[C@@H](C)CN(C(C)=O)[C@H](C)CO2`, the inhibition was 3.22% (inactive). In the case of `Cc1noc(C)c1S(=O)(=O)N(C)C[C@H]1OCc2cn(nn2)CCCC(=O)N([C@H](C)CO)C[C@H]1C`, the inhibition is reported as -10.8% (inactive). In the case of `C[C@@H]1CN([C@H](C)CO)C(=O)c2cccc(NC(=O)c3ccncc3)c2O[C@@H]1CN(C)C`, the inhibition is reported as 111% (active). In the case of `C[C@H]1CN([C@@H](C)CO)C(=O)c2cccc(NC(=O)Nc3ccccc3)c2O[C@@H]1CN(C)C(=O)Nc1cccc2ccccc12`, the inhibition is reported as 8.48% (inactive). For `CCCNC(=O)N[C@@H]1C=C[C@H](CC(=O)NC2CCC2)O[C@H]1CO`, the inhibition was 10% (inactive). With `C[C@H](CO)N1C[C@H](C)[C@@H](CN(C)C(=O)NC2CCCCC2)Oc2ccc(NC(=O)c3ccncc3)cc2CC1=O` the inhibition was 5.06% (inactive). With `COc1ccc(CN(C)C[C@H]2Oc3ccc(NC(=O)Cn4cnnn4)cc3CC(=O)N([C@@H](C)CO)C[C@@H]2C)cc1` the inhibition was 6.98% (inactive). `C[C@@H]1CN([C@H](C)CO)C(=O)c2cc(NC(=O)c3ccncc3)ccc2O[C@H]1CN(C)Cc1ccc(Oc2ccccc2)cc1` was tested, and the inhibition was 1.42% (inactive). `CC(C)NC(=O)N(C)C[C@H]1Oc2ccc(NS(C)(=O)=O)cc2CC(=O)N([C@@H](C)CO)C[C@@H]1C` was tested, and the inhibition was 6.04% (inactive). For `CCCNC(=O)N1C[C@H](C)[C@@H](OC)CN(C)C(=O)c2ccc(NS(=O)(=O)CC(F)(F)F)cc2OC[C@@H]1C`, the inhibition was -4.41% (inactive).
